High-throughput results as filed in PubChem.
NPY1 pot ag = human NPY-Y1 potentiation or agonism, primary screen; P25929; NPY-Y1 expressing cells, potentiator/agonist activation; activation, % at 3.6 µM; hit rate 0.37% among 220,000; in the data active means activation above about 33%, passing the limit was not always enough;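 further: cells stimulated with NPY at EC10 then isoproterenol at EC100; 0% = low agonist plus stimulus and 100% = saturating agonist plus stimulus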
Target sequence (P25929 whole entry, looked up): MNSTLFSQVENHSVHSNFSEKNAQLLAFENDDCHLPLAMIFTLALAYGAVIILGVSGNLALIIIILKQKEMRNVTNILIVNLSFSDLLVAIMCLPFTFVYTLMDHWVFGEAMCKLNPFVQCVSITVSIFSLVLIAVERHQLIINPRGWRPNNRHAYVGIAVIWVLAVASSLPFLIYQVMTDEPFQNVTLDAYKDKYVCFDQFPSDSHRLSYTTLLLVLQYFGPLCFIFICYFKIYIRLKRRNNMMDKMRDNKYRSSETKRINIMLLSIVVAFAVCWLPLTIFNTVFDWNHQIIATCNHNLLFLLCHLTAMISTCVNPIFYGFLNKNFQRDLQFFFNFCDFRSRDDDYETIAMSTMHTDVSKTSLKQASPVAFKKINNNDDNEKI
NPY Y1 blocker = NPY-Y1 (human) receptor antagonism | P25929 | HEK293-CNG Y1 cells, membrane potential fluorescence; NPY at EC95, then isoproterenol | inhibition, % at 3.6 µM | hit rate 1% among 200,000;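 active means inhibition above the campaign mean inhibition of all tested compounds plus 3 SD, cut at about 20% in these data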;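 further: 0% = DMSO wells given NPY plus isoproterenol and 100% = isoproterenol alone without NPY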
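Material: HEK293 Y1/CNG channel cell line | Also added: NPY (25 nM), isoproterenol (1 µM), Ro 20-1724 (25 µM) | Compound: One concentration, 3.6 µM, in 0.4% DMSO | Schedule: 3 h dye uptake, 1 h room-temperature compound, 45 min post-isoproterenol | Signal: Membrane-potential fluorescent dye readout | Read-out: % inhibition of NPY effect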
Mdm2 ligase inh = blocks human Mdm2 ubiquitin ligase activity; hit rate 0.11% among 210,000; cell-based MDM2 ubiquitination luciferase reporter, 2 h; 0 = plate control, 100 = twice control, blank-subtracted; signal enhancement, % at 5 µM;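 active means signal enhancement of 30% or more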;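 further: luminescence tracks abundance of the self-degrading MDM2-luciferase fusion protein; higher signal means inhibition of MDM2 E3 ligase activity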
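Test system: mammalian cells stably expressing self-ubiquitinating, self-degrading MDM2 E3–luciferase fusion; Amount: 2000 cells in each well; Medium: DMEM; Schedule: 4 h settle plus 2 h compound, 37 °C; Technique: SteadyLite luciferase luminescence after 15 min room-temperature reagent incubation; Benchmarks: plate control and blank wells.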
NPY-Y2 PAM-ag = potentiates or activates human NPY-Y2 receptor | cells expressing NPY-Y2, potentiator/agonist read-out | activation, % at 3.6 µM | AID 1359 | hit rate 0.45% among 220,000; in the data active means activation above about 27%;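 further: cells stimulated with NPY near EC25 plus isoproterenol at EC100; 0% = vehicle plus submaximal agonist and 100% = vehicle plus saturating agonist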
NPY Y2 blocker = antagonists of human neuropeptide Y receptor Y2; hit rate 0.99% among 140,000; inhibition, % at 2.7 µM; NPY-Y2 expressing cells, antagonist mode; in the data active means inhibition above about 17%;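 further: 0% = vehicle with agonist challenge and 100% = reference antagonist with challenge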
Measles CPE = protection of cells from measles virus; Measles virus-infected cells, CPE protection, absorbance; AID 841; hit rate 1.5% among 140,000; protection (pct of control), % at 4 µM; in the data active means protection mostly above about 24%, no sharp cut-off; inactive means mostly below about 26%
* marks the source's active call; other numbers are inactive results; · = not tested or not shown. Hits are enriched below; roughly 2.8% of the tested compounds scored in any of these assays.

SMILES	NPY1 pot ag	NPY Y1 blocker	Mdm2 ligase inh	NPY-Y2 PAM-ag	NPY Y2 blocker	Measles CPE
COCCn1c(SCC(=O)N2CCc3ccccc3C2)nc2ccccc2c1=O	15	6	8	4	-2	32*
CN(C)c1ccc(/C=N/NC(=O)C2COc3ccccc3O2)o1 (stereo unspecified)	2	1	6	-2	0	17*
O=C(CN(Cc1ccccc1)S(=O)(=O)c1ccccc1)N1CCOCC1	-14	2	11	-16	3	38*
COC(=O)CCCC(=O)N1CCCC(CNS(=O)(=O)c2ccc(OC)cc2)C1 (stereo unspecified)	6	0	-6	1	·	·
O=C1CC(c2ccccc2)n2nc(N3C(=O)CCC3=O)nc2N1 (stereo unspecified)	-4	6	-3	4	1	52*
COc1ccc(OCCC(=O)OCC(=O)Nc2cccc(Br)c2)cc1	-11	6	-14	-16	2	41*
O=C(NC(=S)N1CCN(c2ccccn2)CC1)c1ccco1	-1	2	-8	6	·	·
COc1ccc(CCNCC(O)COc2cccc(Br)c2)cc1 (stereo unspecified)	75*	-1	-1	63*	·	·
N#Cc1c(Nc2ccccc2)c(/C=N/N=C/c2ccccc2)c[nH]c1=O	-16	1	3	-7	3	26*
CC1CC(C)CN(c2ncc3c(n2)CC(c2ccccc2)CC3=O)C1 (stereo unspecified)	-14	31*	-5	-11	24*	42*
C#CCOCCOCCOCCNc1nc(N2CCN(C(=O)[C@H](Cc3ccc(O)cc3)n3cc(CCO)nn3)CC2)nc(N2CCN(C(=O)[C@H](Cc3ccc(O)cc3)n3cc(CCO)nn3)CC2)n1	9	-6	·	4	0	3
COc1cc(CNc2ccc(C(=O)O)cc2)cc(Br)c1OCC(=O)NC(C)(C)C	-16	1	18	-9	6	35*
Nc1nc(-c2ccccc2)c(N=Nc2cccc3ccccc23)s1	111*	-29	-3	97*	-13	11
CCOC(=O)CSc1nc2cc(C(=O)N3CCCC3)ccc2c(=O)n1Cc1ccccc1	-23	6	-34	-9	2	25*
O=C(/C=C/c1cccc([N+](=O)[O-])c1)Nn1c(-c2ccccc2F)nc2ccccc2c1=O	-89	46*	-7	-19	66*	20
COC(=O)c1ccccc1NC(=O)CN1CCN(C23CC4CC(CC(C4)C2)C3)CC1	-127	96*	-27	-39	64*	·
Cc1ccc(S(=O)(=O)Nc2ccc(Br)cc2/C=N/n2cnnc2)cc1	49*	-18	-22	47*	1	13
COc1cc(NC(=S)NCCC(c2ccccc2)c2ccccc2)c(OC)cc1Cl	17	0	-11	-1	3	38*
Cc1c(Cl)c([N+](=O)[O-])nn1CC(=O)NC(C)C1CC2CCC1C2 (stereo unspecified)	-12	20*	-2	-4	21*	48*
Nc1nc(-c2ccccc2)cc(N2CCCCC2)n1	-28	16	-13	-17	10	2
Cn1c2ccccc2c2cc(C(=O)O)ccc21	10	3	-5	3	1	9
CCC(=O)NNc1ncnc2ccccc12	23	-4	-10	4	-2	92*
CN=C(Nc1cccc(Cl)c1)SC1CC(=O)N(c2ccc(OC)cc2)C1=O (stereo unspecified)	14	-7	-8	17	·	·
CC(C)(O)C#Cc1ccccc1C(=O)NC(CC(N)=O)C(=O)O (stereo unspecified)	28	-4	-13	23	-1	65*
Cc1cccc(-c2nc3ccccc3c(=O)n2NC(=O)/C=C/c2ccc([N+](=O)[O-])cc2)c1	-90	80*	3	-20	105*	7
SMILES	NPY1 pot ag	NPY Y1 blocker	Mdm2 ligase inh	NPY-Y2 PAM-ag	NPY Y2 blocker	Measles CPE
CCN(CC)Cc1cc(CCNC(=O)c2ccc(Cl)cc2)ccc1O	4	4	-12	0	4	11
Cc1cc(/C=N/n2cnnc2)c(C)n1-c1ccc(OCc2ccccc2F)cc1	3	5	-10	-10	7	0
CCN(CC)S(=O)(=O)c1ccc(N=NC2=C(O)CCCC2=O)cc1	14	-4	-3	5	2	34*
FC(F)(F)c1ccc(-c2n[nH]c(=S)o2)nc1	2	·	-22	-8	·	·
Cc1ccc(CCNC(=O)C23C[C@H]4C[C@@H](C2)CC(n2nnc(C)n2)(C4)C3)cc1	-15	1	7	-3	·	·
CC1(NC(=S)N(CCO)CCO)CCS(=O)(=O)C1 (stereo unspecified)	2	3	-9	-1	2	31
NC(=O)/C(=C/c1ccco1)NC(=O)/C=C/c1ccccc1	22	-1	-2	-17	11	12
c1cncc(-c2nc(N3CCOCC3)c3ccccc3n2)c1	7	2	-22	12	5	5
CCOC(=O)c1c(NC(=O)CSc2nc3ccccc3s2)sc(C(C)=O)c1C	-33	39*	5	-32	22*	3
O=C(Cn1cncn1)N/N=C/c1ccccc1O	0	·	3	11	·	·
COCCN1C(=O)C(=O)/C(=C(/O)c2ccc(S(=O)(=O)N3CCOCC3)cc2)C1c1ccc(C(C)C)cc1 (stereo unspecified)	11	3	-3	13	1	11
CCc1ccc(NC(=O)N(CCOC)C2CCN(C(C)=O)CC2)cc1	-12	2	-6	-4	1	65*
COc1ccc(N2CC(NC(=O)NCCC(C)C)CC2=O)cc1 (stereo unspecified)	-8	7	-12	12	0	7
O=C(Nc1ccccc1)C1Cc2ccccc2CN1C(=O)c1ccco1 (stereo unspecified)	-1	-5	-6	-11	3	10
COc1ccc(C(=O)Cn2nc(CNc3ccc(Br)cc3)[n+]3c2CCCCC3)cc1	-2	-3	-15	-6	·	·
COc1ccc2c(c1)C=C([C@@H]1C[C@H]3CN(c4ccccc4)C(=O)[C@]34CCCN14)CO2	-7	18	-19	-14	·	·
COC(=O)c1ccccc1NC(=S)NC(=O)c1cccc2ccccc12	-12	8	8	-4	2	59*
c1ccc2c(N3CCOCC3)nc(-c3ccncc3)nc2c1	7	-1	1	14	2	9
Cc1cc(-c2onc(C)c2C(=O)Nc2ccc(C(F)(F)F)cc2)no1	1	·	7	-15	·	·
CCCCS(=O)(=O)/C=C\C1C2C=CC(C2)C1S(=O)(=O)CCCC (stereo unspecified)	9	3	-11	11	1	13
CCC(C)(C)n1nnnc1CN(Cc1ccco1)Cc1cc2cc3c(cc2[nH]c1=O)OCO3	-27	4	4	1	4	7
C=CCn1c(SCC(=O)N2CCc3ccccc3C2)nc2sc(C)cc2c1=O	6	0	-12	-5	3	33*
COc1cc(CN2CCC(C(=O)N3CCN(c4ccccc4F)CC3)CC2)cc(OC)c1O	-1	2	-16	0	2	51*
CC(C)C(CO)NC(=O)CC(=O)NC(CO)C(C)C (stereo unspecified)	12	-1	-18	-12	1	34
